The results in this text go back to ChEMBL document CHEMBL3272132, “Centrally acting emetics. 10. Rigid dopamine congeners derived from octahydrobenzo[f]quinoline” (J Med Chem, 1976).

Activity calls are given as the source filed them. No cut-off for these calls is given here.

The subject of series [1] is Felis catus. Put plainly: Effect on 2 Hz stimulation of right cardioaccelerator nerve-induced positive chronotropic response in iv dosed cat assessed as concentration required for 50% inhibition of change in heart rate. It counts as functional.
Series [2] concerns Canis familiaris. As to the kind of experiment: In vivo agonist activity at dopamine receptor in sc dosed mongrel dog assessed as induction of emesis after 1 hr relative to apomorphine. It counts as functional, Canis lupus familiaris. In a few lines:
(§1)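 Mongrel dogs, five per dose, with doses spaced at 0.3 log intervals and given sc. Emetic episodes were counted for 1 h after dosing. Apomorphine hydrochloride served as reference standard.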

The nature of series [3]: In vivo antagonist activity at dopamine receptor in pigeon assessed as inhibition of apomorphine-induced pecking behavior administered intramuscularly for 15 mins prior to apomorphine-challenge measured after 1 hr. The conditions noted are these: Columbidae, im. Format: functional. In a few lines: (§2)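 Pigeons were pretreated im with compound 15 min before im apomorphine hydrochloride (1.6 μmol/kg), and pecking frequency was quantified. Five pigeons per dose, three antagonist doses spaced at 0.3 log intervals.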

A short description of series [4]: In vivo antagonist activity at dopamine receptor in pigeon assessed as inhibition of apomorphine-induced pecking behavior administered intramuscularly for 15 mins prior to apomorphine-challenge measured after 1 hr relative to control. Format: functional, Columbidae. In a few lines:
as §2

The next series deals with Mus musculus. As to the kind of experiment: Hypothermic activity in mouse assessed as decrease in rectal temperature at 10 mg/kg, sc measured every 15 mins. Format: functional. The conditions noted are these: route subcutaneous.
The subject of series [5] is Canis familiaris. Put plainly: Toxicity in sc dosed mongrel dog assessed as behavioral changes. Format: organism-based, Canis lupus familiaris. As to conditions: in vivo.
The species entered for series [6] is Felis catus. Put plainly: Effect on 2 Hz transmural stimulation of right atrium-induced positive chronotropic response in cat assessed as inhibition of change in heart rate. Format: functional, Cardiac atrium. The method, boiled down: (§3)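 Isolated cat right atria in Feigan's solution under transmural field stimulation: 2 Hz, 5 ms pulses, maximal voltage, 10 s trains every 5 min, activating adrenergic terminals. After control heart-rate increases were established, compound was added to the bath and its effect was read 5 min later. Estimated ID50 or 50%-potentiation concentration in μM.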

Series [7] has as its system Felis catus. Put plainly: Effect on 2 Hz stimulation of right cardioaccelerator nerve-induced positive chronotropic response in iv dosed cat assessed as inhibition of change in heart rate in presence of haloperidol. It counts as functional, organism-based. In a few lines:
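Cat right cardioaccelerator nerve preparation with 2 Hz stimulation and heart-rate response recorded. Haloperidol (100 μg/kg) was given iv before the iv test compound, then inhibition of the nerve-evoked heart-rate increase was assessed.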

Series [8] deals with Felis catus. Put plainly: Effect on 2 Hz stimulation of right cardioaccelerator nerve-induced positive chronotropic response in iv dosed cat assessed as concentration required for 50% potentiation of change in heart rate. Format: functional.
For series [9], the species on record is Felis catus. Put plainly: Effect on 2 Hz transmural stimulation of right atrium-induced positive chronotropic response in cat assessed as concentration required for 50% potentiation of change in heart rate. It counts as functional, Cardiac atrium. The method, boiled down:
as §3

The subject of series [10] is Canis familiaris. As to the kind of experiment: In vivo agonist activity at dopamine receptor in mongrel dog assessed as induction of emesis up to 5 mg/kg, sc after 1 hr. Format: functional, organism-based. Set-up: dose 5 mg/kg. As to conditions: Canis lupus familiaris. The method, boiled down:
as §1

Series [11] concerns Felis catus. Put plainly: Effect on 2 Hz stimulation of right cardioaccelerator nerve-induced positive chronotropic response in cat assessed as potentiation of change in heart rate up to 3.5 umol/kg, iv. It counts as functional, organism-based.
Series [12] relates to Canis familiaris. Put plainly: In vivo antagonist activity at dopamine receptor in sc dosed mongrel dog assessed as inhibition of apomorphine-induced emesis pretreated for 15 mins followed by apomorphine-challenge measured after 1 hr. Format: functional. As to conditions: Canis lupus familiaris. The method, boiled down: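 Dogs were given compound sc 15 min before sc apomorphine hydrochloride (100 μg/kg). Emesis frequency over 1 h was compared with the apomorphine control value in the same dogs.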

Another series deals with Columbidae. Put plainly: In vivo agonist activity at dopamine receptor in pigeon assessed as induction of pecking behavior administered intramuscularly after 1 hr. It counts as functional, organism-based. In a few lines: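 Pigeons were given compound intramuscularly, and pecking frequency was recorded for 1 h afterwards. Apomorphine hydrochloride served as reference standard.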

The subject of series [13] is Felis catus. As to the kind of experiment: Effect on 2 Hz stimulation of right cardioaccelerator nerve-induced positive chronotropic response in cat assessed as potentiation of change in heart rate up to 3.3 umol/kg, iv. Format: functional, organism-based.

As a reminder, the ED50 is the dose at which the effect has come halfway, by size or by number of responders.

As for `Br.CN1CCC[C@H]2c3cccc(O)c3CC[C@@H]21` (relative stereo), the Activity in the series on Felis catus [1] is more than 2.1 µmol/kg; in the series on Canis familiaris [5], “Non-toxic”. Besides, the “fold change (FC)” value was found to be 0.03 in the series with Canis familiaris [2] and 0.76 in series [4]. Besides, the ED50 in series [3] came out at 2.2 µmol/kg. In addition, the T in the series on Mus musculus came to 1.4 °C. Moreover, the ID50 in the series listed under Felis catus [6] is on record as 1 ×10⁻¹ microM. Further, the inhibition entry with Felis catus [7] was “inactive”.

In the case of `CN1CCC[C@H]2c3ccccc3CC[C@@H]21` (relative stereo), the Activity entry is “<=3.5 umol/Kg” in the series with Felis catus [8], “Non-toxic” in the series with Canis familiaris [5] and 7.8 µM in the series listed under Felis catus [9]. For the same compound, the ED50 in series [3] turned out to be 2.2 µmol/kg; in the series with Canis familiaris [12] it was 4.1 µmol/kg. The “fold change (FC)” value in series [4] is 0.74. Further, the T with Mus musculus was 2.6 °C. Also, the result in the series with Canis familiaris [10] and in the series on Felis catus [11] was inactive.

As to `Br.CN1CCC[C@H]2c3ccc(O)c(O)c3CC[C@@H]21` (relative stereo), the Activity in the series on Felis catus [1] came to 0.0052 µmol/kg. In addition, in the series on Canis familiaris [2], the “fold change (FC)” value is 6.1. In addition, in the series with Mus musculus, the T amounted to 4.4 °C. Moreover, the ID50 in the series filed under Felis catus [6] is reported as 3.2 ×10⁻³ microM. Also, the inhibition entry in the series with Felis catus [7] is “inactive”.

On to `COc1ccc2c(c1OC)CC[C@H]1[C@@H]2CCCN1C` (relative stereo), for which, in [3], the ED50 was found to be 1.7 µmol/kg. The “fold change (FC)” value in series [4] is 1. Further, the Activity entry in the series on Canis familiaris [5] is recorded as “Non-toxic”. Besides, the result with Canis familiaris [10] was inactive.

For the compound `Br.CN1CCC[C@@H]2c3ccc(O)c(O)c3CC[C@@H]21` (relative stereo), the Activity in the series on Felis catus [1] was found to be 0.59 µmol/kg. In addition, the “fold change (FC)” value stood at 0.02 with Canis familiaris [2] and 0.2 in series [4]. Also, the ED50 in series [3] came out at 8.3 µmol/kg. Moreover, the T with Mus musculus was determined as 1.6 °C. Moreover, the ID50 in the series listed under Felis catus [6] came out at 4.7 ×10⁻² microM. In the series with Felis catus [7], the inhibition result is “inactive”.

As to `CN1CCc2cccc3c2[C@H]1Cc1ccc(O)c(O)c1-3.CN1CCc2cccc3c2[C@H]1Cc1ccc(O)c(O)c1-3.Cl.Cl.O` [APOMORPHINE HYDROCHLORIDE], the result in the series with Columbidae was Active. In addition, in the series on Mus musculus, the T was 3.6 °C. In addition, the Activity entry in the series with Canis familiaris [5] is on record as “Non-toxic”.

As for `CN1CCC[C@@H]2c3ccccc3CC[C@@H]21` (relative stereo), the Activity result in the series with Felis catus [8] is “<=3.5 umol/Kg”; in the series on Canis familiaris [5], “Non-toxic”; in the series listed under Felis catus [9], 1.6 µM. The ED50 in series [3] was 2.7 µmol/kg; in the series with Canis familiaris [12] it was 8.8 µmol/kg. For the same compound, the “fold change (FC)” value in series [4] is 0.61. For the same compound, the T with Mus musculus was determined as 1.6 °C. The result with Canis familiaris [10] and with Felis catus [11] was inactive.

With `Br.CN1CCC[C@H]2c3ccc(O)cc3CC[C@@H]21` (relative stereo), the outcome in the series with Felis catus [13] and with Canis familiaris [10] was inactive. Further, the values for the Activity result with Felis catus [8], in the series with Canis familiaris [5] and in the series listed under Felis catus [9] were “<=3.3 umol/Kg”, “Non-toxic” and 12.7 µM, respectively. Also, the ED50 is 9 µmol/kg in series [3] and 4.3 µmol/kg with Canis familiaris [12]. Moreover, the “fold change (FC)” value in series [4] is listed as 0.18. Further, in the series on Mus musculus, the T turned out to be 2.4 °C.

As for `Br.CN1CCC[C@@H]2c3ccc(O)cc3CC[C@@H]21`, the outcome with Felis catus [13] and in the series on Canis familiaris [10] was inactive. The Activity entry was “<=3.3 umol/Kg” in the series on Felis catus [8], “Non-toxic” with Canis familiaris [5] and 3.9 µM in the series filed under Felis catus [9]. For the same compound, the results for the ED50 (in series [3]; with Canis familiaris [12]) were 16.5 µmol/kg and 10 µmol/kg, respectively. The “fold change (FC)” value in series [4] amounted to 0.1. Moreover, the T in the series on Mus musculus stood at 2.3 °C.

On to `COc1ccc2c(c1OC)CC[C@H]1[C@H]2CCCN1C` (relative stereo), for which, in [3], the ED50 came out at 15.1 µmol/kg. For the same compound, the “fold change (FC)” value in series [4] turned out to be 0.11. Further, the Activity result in the series with Canis familiaris [5] is given as “Non-toxic”. Also, in the series on Canis familiaris [10], the result was inactive.

With `Br.CN1CCC[C@@H]2c3cccc(O)c3CC[C@@H]21` (relative stereo), the figures for the Activity with Felis catus [8] and with Canis familiaris [5] were more than 3.3 µmol/kg and “Non-toxic”, respectively. Besides, the values for the ED50 (in [3]; in the series with Canis familiaris [12]) were 3.8 µmol/kg and 6 µmol/kg, respectively. The “fold change (FC)” value in [4] was 0.44. In the series with Mus musculus, the T came to 0 °C. Besides, the result in the series with Canis familiaris [10] was inactive.
